# Measured values reported in ChEMBL document CHEMBL4665721, “Mdm2 inhibitors as a platform for the design of P-glycoprotein inhibitors” (Bioorg Med Chem Lett, 2020).
# Activity calls are given as the source filed them. The calls are words filed in the database; no cut-off is given here.
# Key:
# MCF7 = experiment: Growth inhibition of human MCF7 upto 10 uM incubated for 48 hrs; format: functional, cell-based; conditions: dose microM <=10, time 48.0 hrs
# How it was run: (§1)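 Cells plated in DMEM and grown 48 h in 96-well optical-bottom plates before treatment. Compounds were added as 200X dilutions of DMSO stocks and tested up to 10 μM. After 48 h, wells were washed with PBS and monolayer confluence was scored by brightfield imaging. Untreated cells served as controls. Triplicate; mean ± SEM.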
# HCT-116 = experiment: Growth inhibition of human p53 -/- NCI-HCT-116 cells upto 10 uM incubated for 48 hrs; format: functional, cell-based; conditions: dose microM <=10, time 48.0 hrs; how it was run: as §1
# NCI-H1299 = experiment: Growth inhibition of human p53 -/- H1299 cells upto 10 uM incubated for 48 hrs; conditions: dose microM <=10, time 48.0 hrs
# Homo sapiens [1] = organism: Homo sapiens; experiment: Inhibition of P-gp-mediated Rhodamine-123 efflux in human MCF7 cells assessed as Rhodamine-123 accumulation measured after 40 mins by spectrofluorimetry; format: cell-based
# How it was run: (§2)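 Cells in DMEM, 96-well plates, grown to 30% confluency, then co-treated with compounds and Rhodamine 123 (1 μM in solution). Even cell distribution checked by imaging. After 40 min, cells were washed and Rhodamine 123 fluorescence read on a plate reader (ex 488 nm, em 515-575 nm). Signal with 0.5 μM tariquidar in each line set to 100%. Triplicate; mean ± SEM.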
# Homo sapiens [2] = organism: Homo sapiens; experiment: Inhibition of P-gp-mediated Rhodamine-123 efflux in human p53 -/- HCT-116 assessed as Rhodamine-123 accumulation measured after 40 mins by spectrofluorimetry; how it was run: as §2
# Homo sapiens [3] = organism: Homo sapiens; experiment: Inhibition of P-gp-mediated Rhodamine-123 efflux in human p53 -/- H1299 cells assessed as Rhodamine-123 accumulation measured after 40 mins by spectrofluorimetry
Structure (SMILES),inhibition (MCF7),inhibition (HCT-116),inhibition (NCI-H1299),inhibition (Homo sapiens [1]),inhibition (Homo sapiens [2]),inhibition (Homo sapiens [3])
COc1cc2c(cc1OC)CN(CCc1ccc(NC(=O)c3cc(OC)c(OC)cc3NC(=O)c3cnc4ccccc4c3)cc1)CC2,inactive,inactive,inactive,,,
CC(C)[C@@H](CS(=O)(=O)C(C)C)N1C(=O)[C@@](C)(CC(=O)O)C[C@H](c2cccc(Cl)c2)[C@H]1c1ccc(Cl)cc1,,Active,Active,inactive,inactive,Active
N[C@H](C(=O)OCCCOC1(c2ccc(Cl)cc2)c2ccccc2C(=O)N1Cc1ccc(Cl)cc1)c1ccccc1 (stereo not given in full),,,,Active,Active,Active
COc1ccc(C2=N[C@@H](c3ccc(Cl)cc3)[C@@H](c3ccc(Cl)cc3)N2C(=O)N2CCNC(=O)C2)c(OC(C)C)c1,,,,,,Active
O=C(NCc1ccc(F)cc1)c1ccc(/C=C2\C(=O)N(CN3CCN(Cc4cccc(Cl)c4)CC3)c3ccc(Cl)cc32)cc1,,,,Active,Active,Active
